The source of these data is ChEMBL document CHEMBL2390932, “(+)-Usnic acid enamines with remarkable cicatrizing properties” (Bioorg Med Chem, 2013).

≈ marks a conversion by molar mass, not a printed value. Calls of active or inactive are those of the source. The calls are words filed in the database; no cut-off is given here.

Series [1] has as its system Mus musculus. Description: Wound healing activity in Swiss albino mouse circular excision wound model assessed as wound contraction applied topically qd after 2 days relative to control. It counts as functional. Also on record: concentration or dose not given beside the values.
Series [2] concerns HaCaT. The series is described as follows: Wound healing activity in human HaCaT cells assessed as wound closure rate at 1.7 ug/mL after 24 hrs by inverted microscopic analysis. It counts as functional, cell-based. A digest of the protocol:
(§1)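 Confluent HaCaT monolayers scratched with a pipette tip, washed, re-fed with medium and exposed to compound for 24 h; 20% (v/v) platelet lysate served as positive control. Cells fixed in 3.7% formaldehyde and stained with 0.1% toluidine blue. Wound width measured by inverted microscope with camera at 0 and 24 h; closure taken as the width difference. Results expressed relative to control mean (100%), two independent experiments, n = 20 each.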

In series [3] the test system is Hathewaya histolytica. Description: Inhibition of Clostridium histolyticum collagenase using N-[3-(2-Furyl)acryloyl]-Leu-Gly-Pro-Ala as substrate at 50 ug/ml after 15 mins by spectrophotometric analysis relative to control. A digest of the protocol:
(§2)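 Samples dissolved in DMSO and diluted in 50 mM Tricine buffer (0.4 M NaCl, 0.01 M CaCl2, pH 7.5). Clostridium histolyticum collagenase and sample preincubated 5 min at 25 °C, then incubated 15 min. FALGPA substrate, prepared at 2 mM in the same buffer, was then added. Inhibition given as % with S.E.M.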

The species named for series [4] is Bos taurus. Description: Inhibition of bovine hyaluronidase assessed as sodium hyaluronate conversion to N-acetylglucosamine at 100 ug/ml by spectrophotometric analysis relative to control.
For series [5], the system named is Mus musculus. Description: Wound healing activity in Swiss albino mouse circular excision wound model assessed as wound contraction applied topically qd after 10 days (reference value: 6.29%). It counts as functional.
The species named for series [6] is Bos taurus. Description: Inhibition of bovine hyaluronidase assessed as sodium hyaluronate conversion to N-acetylglucosamine at 50 ug/ml by spectrophotometric analysis relative to control.
A further series concerns A-431. The series is described as follows: Cytotoxicity against human A431 cells after 24 hrs by neutral red dye uptake assay. It counts as functional, cell-based. The conditions noted are these: A-431, 24 h. A digest of the protocol:
(§3)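 Cells kept in DMEM with 10% FBS at 37 °C, 5% CO2. Seeded at 20,000 cells/well, grown 24 h, then exposed 24 h to a concentration series. Neutral red (0.05%) added for 3 h at 37 °C, dye extracted with 1% acetic acid in 50% ethanol, absorbance read at 540 nm. IC50, IC05 and 95% confidence intervals derived from a downhill logistic curve fit.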

The test system of series [7] is Mus musculus. The series is described as follows: Wound healing activity in Swiss albino mouse circular excision wound model assessed as wound contraction applied topically qd measured on the same day relative to control. More on the design: concentration or dose not given beside the values. It counts as functional.
Series [8] relates to Hathewaya histolytica. Description: Inhibition of Clostridium histolyticum collagenase using N-[3-(2-Furyl)acryloyl]-Leu-Gly-Pro-Ala as substrate at 100 ug/ml after 15 mins by spectrophotometric analysis relative to control. A digest of the protocol: as §2
In series [9] the test system is Mus musculus. Description: Wound healing activity in Swiss albino mouse circular excision wound model assessed as wound contraction applied topically qd after 8 days (reference value: 2.18%). It counts as functional.
In series [10] the test system is HaCaT. The series is described as follows: Wound healing activity in human HaCaT cells assessed as wound closure rate at 2.5 ug/mL after 24 hrs by inverted microscopic analysis. It counts as functional, cell-based. Put shortly: as §1
For series [11], the system named is HaCaT. The series is described as follows: Wound healing activity in human HaCaT cells assessed as wound closure rate at 2.2 ug/mL after 24 hrs by inverted microscopic analysis. It counts as functional, cell-based. A digest of the protocol:
as §1

Series [12] relates to HaCaT. Description: Wound healing activity in human HaCaT cells assessed as wound closure rate at 2 ug/mL after 24 hrs by inverted microscopic analysis. It counts as functional, cell-based. A digest of the protocol:
as §1

The subject of series [13] is HaCaT. The series is described as follows: Wound healing activity in human HaCaT cells assessed as wound closure rate at 2.1 ug/mL after 24 hrs by inverted microscopic analysis. It counts as functional, cell-based. Put shortly:
as §1

In series [14] the target is T1, Neutrophil elastase (Homo sapiens) (UniProt P08246).
T1 sequence (whole entry): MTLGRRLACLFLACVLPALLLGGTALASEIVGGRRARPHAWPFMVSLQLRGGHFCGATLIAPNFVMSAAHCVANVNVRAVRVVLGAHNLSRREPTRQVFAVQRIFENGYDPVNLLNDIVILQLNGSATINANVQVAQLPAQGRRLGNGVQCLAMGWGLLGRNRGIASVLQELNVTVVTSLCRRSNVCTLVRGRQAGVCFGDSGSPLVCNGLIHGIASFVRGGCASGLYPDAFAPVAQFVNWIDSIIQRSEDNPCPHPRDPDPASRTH
The series is described as follows: Inhibition of human neutrophil elastase assessed as N-methoxysuccinyl-Ala-Ala-Pro-Val p-nitroanilide conversion to p-nitroaniline at 50 ug/ml after 1 hr by spectrophotometric analysis relative to control. Put shortly: (§4)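 Sample and human neutrophil elastase (17 mU/ml) mixed in 0.1 M Tris–HCl, pH 7.5, and held 5 min at 25 °C. MeOSuc-Ala-Ala-Pro-Val p-nitroanilide was added and the mixture incubated 1 h at 37 °C. Reaction stopped with soybean trypsin inhibitor (1 mg/ml); p-nitroaniline absorbance read immediately. Inhibition given as % with S.E.M.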

Series [15] has as its system Mus musculus. Description: Wound healing activity in Swiss albino mouse circular excision wound model assessed as wound contraction applied topically qd after 4 days relative to control. It counts as functional. Also on record: concentration or dose not given beside the values.
The next series deals with Rattus norvegicus. Description: Wound healing activity in Sprague-Dawley rat linear incision wound model assessed as tensile strength of wound applied topically qd for 9 days measured on day 10 by tensiometer (reference value: 10.6%). It counts as functional.
The test system of series [16] is HaCaT. The series is described as follows: Wound healing activity in human HaCaT cells assessed as wound closure rate at 5 uM after 24 hrs by inverted microscopic analysis. It counts as functional, cell-based. A digest of the protocol: as §1
Series [17] concerns Mus musculus. The series is described as follows: Wound healing activity in Swiss albino mouse circular excision wound model assessed as hydroxyproline content in skin applied topically qd after 7 days by spectrophotometric analysis. It counts as functional. Put shortly: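 Skin from ointment-treated mouse wounds (7 days) dried at 60–70 °C to constant weight, then hydrolyzed in 6 N HCl for 3 h at 130 °C. Hydrolysate neutralized to pH 7, oxidized with chloramine T and reacted with Ehrlich reagent at 60 °C. Read at 557 nm and reported as mg/g with S.E.M.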

Series [18] concerns HaCaT. Description: Cytotoxicity against human HaCaT cells after 24 hrs by neutral red dye uptake assay. It counts as cell-based. Put shortly:
as §3

Series [19] deals with Mus musculus. The series is described as follows: Wound healing activity in Swiss albino mouse circular excision wound model assessed as wound contraction applied topically qd after 6 days (reference value: 3.41%). It counts as functional.
The target in series [20] is T1, Neutrophil elastase (Homo sapiens). The series is described as follows: Inhibition of human neutrophil elastase assessed as N-methoxysuccinyl-Ala-Ala-Pro-Val p-nitroanilide conversion to p-nitroaniline at 100 ug/ml after 1 hr by spectrophotometric analysis relative to control. A digest of the protocol:
as §4

With `CC(=O)C1=C(O)C=C2Oc3c(C(C)=O)c(O)c(C)c(O)c3[C@@]2(C)C1=O` [(+)-USNIC ACID], the Activity with Mus musculus [1] was 17.04%; in the series with Mus musculus [5], 1.85%; with Mus musculus [7], 19.59%; with Mus musculus [9], 5.62%; in the series on Mus musculus [15] it was 14.1%; in the series on Rattus norvegicus it was 31.9%. The Activity in the series with Mus musculus [17] is on record as 36.1 mg/g; in the series with Mus musculus [19] it was 10.25%. For the same compound, the outcome in the series on HaCaT [2], in the series with HaCaT [10], with HaCaT [11], in the series on HaCaT [12], in the series with HaCaT [13] and in the series with HaCaT [16] was Active. Further, the inhibition (commonly how much of the control response was suppressed) in the series with Hathewaya histolytica [3] came to 27.1%; in the series filed under Bos taurus [4], 33.1%; in the series listed under Bos taurus [6], 14.4%; with Hathewaya histolytica [8], 51.2%; in series [14], 22.1%; in [20], 36.4%. Moreover, the IC50 (usually the point on the concentration scale where inhibition reaches its midpoint) in the series with A-431 worked out at 15 µg/mL (≈ 43.6 µM); with HaCaT [18] (Homo sapiens, HaCaT), 24 µg/mL (≈ 69.7 µM). In the series with HaCaT [18] (human, hacat), this compound came in with an IC05 of 0.5 µg/mL.
